In the array DNA melting data of Ke et al. (doi:10.1101/2024.01.08.574731) one finds folding enthalpy and Tm data, which are given here for 73 sequences.

Data set [1] in a line: folding enthalpy; higher = less favourable; fluorescence melt of hairpins on a sequencing array, two-state fit. Particulars: sodium 0.088 M. In outline:
(§1)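 Melting temperature and folding enthalpy were derived from bootstrapped two-state fits. The fitted temperatures were raised by 9.35 °C to agree with UV melts, and four replicates were combined by inverse variance. The underlying data were Cy3 fluorescence images of library hairpins, with annealed Cy3 and quencher oligos, on a sequenced MiSeq flow cell in 50 mM Na-HEPES pH 8.0, 25 mM NaCl, taken in 2.5 °C steps up to 60 °C, normalised to pre-quench Cy3 and to control constructs.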

Data set [2] is described as follows: melting temperature; fluorescence melt of hairpins on a sequencing array, two-state fit, raised by 9.35 °C to match UV melts. Particulars: sodium 0.088 M. Put shortly: as §1

Take GCACACGAAAGTGTATGC ((((((....)))..))): the folding enthalpy in data set [1] is -15.1 kcal/mol. Besides, in data set [2], the Tm came out at 45.8 °C.
Taken in the same sequence, the figures for GCACACGAAAGTGTTTGC ((((((....)))..))) were -13.7 kcal/mol and 39.6 °C.
Consider GCACAGCGAAAGCAGAGC ((.(.((....)).).)), for which, in data set [1], the folding enthalpy is -13.7 kcal/mol. Also, the Tm in data set [2] is 47.3 °C.
In the case of GCACAGCGAAAGCGGCGC ((.(.((....)).).)), the folding enthalpy in data set [1] was -28.6 kcal/mol. The Tm in data set [2] amounted to 63.7 °C.
In the same order, the values of GCACAGCGAAAGCTCGGC ((..(((....)))..)) are -15.2 kcal/mol and 38.4 °C.
Taken in the same sequence, the figures for GCACAGCGAAAGCTGAGC ((.((((....)))).)) were -17.2 kcal/mol and 63.4 °C.
On to GCACAGGGAAACCTGTGC (((((((....))))))), for which the folding enthalpy in data set [1] was -38 kcal/mol. Moreover, in data set [2], the Tm was 69.3 °C.
In the same order, the values of GCACATCCGAAAGGATGC (((..(((....)))))) are -8.29 kcal/mol and 37.4 °C.
In the same order, the values of GCACATGGAAACATGTAC (.(((((....))))).) are -17 kcal/mol and 37.4 °C.
Taken in the same sequence, the figures for GCACATGGAAACATGTGC (((((((....))))))) were -43.4 kcal/mol and 67.4 °C.
With GCACCAGAAATGGTGC ((((((....)))))), the folding enthalpy in data set [1] is -35.6 kcal/mol. Further, the Tm in data set [2] was determined as 67.8 °C.
Taken in the same sequence, the figures for GCACCAGCGAAAGCTTGC (((..(((....)))))) were -11.8 kcal/mol and 38.1 °C.
In the same order, the values of GCACCAGGAAACTGGTAC (.(((((....))))).) are -16.7 kcal/mol and 39.6 °C.
Taken in the same sequence, the figures for GCACCCACGAAAGTGTGC (((..(((....)))))) were -19 kcal/mol and 45.4 °C.
In the case of GCACCCCGAAAGGGTTGC (((.(((....))).))), in data set [1], the folding enthalpy is -34.8 kcal/mol. For the same sequence, the Tm in data set [2] was 55.1 °C.
Taken in the same sequence, the figures for GCACCCGAAAGGGACTGC ((((((....)))..))) were -16 kcal/mol and 40.8 °C.
On to GCACCCGGAAACGGATGC (((.(((....))).))), for which the folding enthalpy in data set [1] was -25.5 kcal/mol. Moreover, the Tm in data set [2] amounted to 51.6 °C.
Taken in the same sequence, the figures for GCACCGCCGAAAGGCTGC (((..(((....)))))) were -14.7 kcal/mol and 38.9 °C.
Taken in the same sequence, the figures for GCACCGCGAAAGCAGAGC ((.(.((....)).).)) were -15.2 kcal/mol and 41.5 °C.
In the same order, the values of GCACCGCGAAAGCCTTGC (((..((....))..))) are -14.8 kcal/mol and 37 °C.
For GCACCGCGAAAGCGAAGC ((..(((....)))..)), the folding enthalpy in data set [1] is -11.7 kcal/mol. In data set [2], the Tm was found to be 41.4 °C.
With GCACCGCGAAAGCGACGC ((..(((....)))..)), the folding enthalpy in data set [1] is -15.6 kcal/mol. Moreover, in data set [2], the Tm was 47.2 °C.
In the same order, the values of GCACCGCGAAAGCGAGGC ((..(((....)))..)) are -14.6 kcal/mol and 53.2 °C.
As for GCACCGCGAAAGCGATGC (((.(((....))).))), in data set [1], the folding enthalpy was -43.6 kcal/mol. Also, the Tm in data set [2] is 57.4 °C.
In the same order, the values of GCACCGCGAAAGCGCAGC ((..(((....)))..)) are -9.35 kcal/mol and 38.4 °C.
In the same order, the values of GCACCGCGAAAGCGCCGC ((..(((....)))..)) are -8.78 kcal/mol and 36.1 °C.
For GCACCGCGAAAGCGCTGC (((.(((....))).))), the folding enthalpy in data set [1] was -31.9 kcal/mol. Besides, the Tm in data set [2] turned out to be 50.3 °C.
Consider GCACCGCGAAAGCGTGC (((.(((....)))))), for which the folding enthalpy in data set [1] was -19 kcal/mol. Further, in data set [2], the Tm turned out to be 63.8 °C.
Taken in the same sequence, the figures for GCACCGCGAAAGCTGAGC ((.(.((....)).).)) were -14.4 kcal/mol and 37.5 °C.
Taken in the same sequence, the figures for GCACCGGGAAACCAGTGC ((((.((....)).)))) were -32.1 kcal/mol and 49.4 °C.
With GCACCTCGAAAGAGTGC (((.(((....)))))), in data set [1], the folding enthalpy was -46.4 kcal/mol. Besides, the Tm in data set [2] is 53.3 °C.
GCACGACCGAAAGGTTGC (((..(((....)))))): the folding enthalpy in data set [1] was -14.4 kcal/mol. Also, the Tm in data set [2] came to 38.1 °C.
In the same order, the values of GCACGACGAAAGTCATGC (((.(((....))).))) are -36.5 kcal/mol and 52.6 °C.
Taken in the same sequence, the figures for GCACGAGGAAACCCGTAC (.(((.(....).))).) were -6.61 kcal/mol and 21.9 °C.
GCACGAGGAAACTCGTAC (.(((((....))))).): the folding enthalpy in data set [1] was -12.7 kcal/mol. Moreover, the Tm in data set [2] came out at 38.9 °C.
Taken in the same sequence, the figures for GCACGCCCGAAAGGGTGC (((..(((....)))))) were -11.8 kcal/mol and 49.9 °C.
Regarding GCACGCGAAAGCGATGC ((((((....))).))), the folding enthalpy in data set [1] is -21.3 kcal/mol. In addition, the Tm in data set [2] is 65.2 °C.
In the same order, the values of GCACGCGAAAGCGCATGC ((((((....)))..))) are -13.6 kcal/mol and 43 °C.
As to GCACGCGAAAGCGGGTGC ((((((....)))..))), the folding enthalpy in data set [1] was -17.4 kcal/mol. In data set [2], the Tm was 66.1 °C.
Taken in the same sequence, the figures for GCACGCGAAAGCGTTTGC ((((((....)))..))) were -10.6 kcal/mol and 42.9 °C.
In the same order, the values of GCACGCGGAAACGCATGC (((.(((....))).))) are -40.4 kcal/mol and 52.8 °C.
Regarding GCACGGCGAAAGCAATGC (((..((....))..))), the folding enthalpy in data set [1] was -15.5 kcal/mol. Also, in data set [2], the Tm was 39.1 °C.
Taken in the same sequence, the figures for GCACGGCGAAAGCCCCGC ((..(((....)))..)) were -8.33 kcal/mol and 32.2 °C.
As for GCACGGCGAAAGCCCTGC (((.(((....))).))), in data set [1], the folding enthalpy is -26 kcal/mol. Besides, in data set [2], the Tm came out at 47.3 °C.
On to GCACGGCGAAAGCCTAGC ((..(((....)))..)), for which the folding enthalpy in data set [1] is -14.4 kcal/mol. Besides, in data set [2], the Tm came to 39.5 °C.
In the same order, the values of GCACGGCGAAAGCCTTGC (((.(((....))).))) are -54.8 kcal/mol and 54.2 °C.
Taken in the same sequence, the figures for GCACGGGGAAACCCACGC ((..(((....)))..)) were -23.9 kcal/mol and 41.5 °C.
As to GCACGGGGAAACTCGTGC (((((.(....).))))), the folding enthalpy in data set [1] was -45.9 kcal/mol. Also, in data set [2], the Tm is 60.5 °C.
As to GCACGGTCGAAAGACTGC (((..(((....)))))), in data set [1], the folding enthalpy was -13.9 kcal/mol. Moreover, in data set [2], the Tm was determined as 39.4 °C.
In the same order, the values of GCACGTGGAAACACGCAC (..((((....))))..) are -9.68 kcal/mol and 29.2 °C.
Turning to GCACTACGAAAGTAATGC (((.(((....))).))), in data set [1], the folding enthalpy is -29.3 kcal/mol. Also, the Tm in data set [2] turned out to be 43.7 °C.
For the sequence GCACTAGGAAACTAGCGC ((.((((....)))).)), the folding enthalpy in data set [1] was -33.4 kcal/mol. Besides, the Tm in data set [2] was determined as 45.5 °C.
Taken in the same sequence, the figures for GCACTCCCGAAAGGGTGC (((..(((....)))))) were -24.2 kcal/mol and 50.7 °C.
Taken in the same sequence, the figures for GCACTCCGAAAGGATTGC (((.(((....))).))) were -28.1 kcal/mol and 50.6 °C.
Consider GCACTCGAAAGAGATGC ((((((....))).))), for which, in data set [1], the folding enthalpy was -29.4 kcal/mol. Further, the Tm in data set [2] is 49.4 °C.
In the same order, the values of GCACTCGAAAGAGGGTGC ((((((....)))..))) are -31.5 kcal/mol and 50.8 °C.
With GCACTCGAAAGAGTTGC ((((((....))).))), the folding enthalpy in data set [1] is -22.3 kcal/mol. The Tm in data set [2] was 51.4 °C.
In the same order, the values of GCACTCGGAAACGAGCAC (..((((....))))..) are -11.7 kcal/mol and 29.3 °C.
For the sequence GCACTCTCGAAAGAGTGC (((..(((....)))))), the folding enthalpy in data set [1] was -45.9 kcal/mol. In addition, the Tm in data set [2] was 65 °C.
Consider GCACTGCGAAAGCAGCGC ((.((((....)))).)), for which the folding enthalpy in data set [1] is -28.9 kcal/mol. Further, the Tm in data set [2] is 69.1 °C.
As to GCACTGCGAAAGCGCTGC (((..((....))..))), in data set [1], the folding enthalpy is -20.6 kcal/mol. The Tm in data set [2] came to 42.6 °C.
Taken in the same sequence, the figures for GCACTGGGAAACCGGTGC ((((.((....)).)))) were -44.1 kcal/mol and 59.6 °C.
Taken in the same sequence, the figures for GCACTGTCGAAAGACTGC (((..(((....)))))) were -15.9 kcal/mol and 39.4 °C.
In the same order, the values of GCAGACCGAAAGGTATGC (((.(((....))).))) are -39.5 kcal/mol and 64.1 °C.
In the case of GCAGACGAAAGTCAATGC ((((((....)))..))), the folding enthalpy in data set [1] was -19.3 kcal/mol. Also, in data set [2], the Tm was found to be 43.9 °C.
As for GCAGACGAAAGTCAGTGC ((((((....)))..))), in data set [1], the folding enthalpy was -19 kcal/mol. The Tm in data set [2] stood at 46.4 °C.
Take GCAGACGAAAGTCATTGC ((((((....)))..))): the folding enthalpy in data set [1] is -16.5 kcal/mol. The Tm in data set [2] turned out to be 37.1 °C.
GCAGACGAAAGTCCATGC ((((((....)))..))): in data set [1], the folding enthalpy is -16.5 kcal/mol. The Tm in data set [2] is 35.3 °C.
In the same order, the values of GCAGACGAAAGTCCGTGC ((((((....)))..))) are -15.1 kcal/mol and 38.6 °C.
Taken in the same sequence, the figures for GCAGACGAAAGTCCTGC ((((((....))).))) were -23.8 kcal/mol and 52.9 °C.
GCAGACGAAAGTCGCTGC ((((((....)))..))): the folding enthalpy in data set [1] is -22.2 kcal/mol. The Tm in data set [2] worked out at 57.6 °C.
As to GCAGACGAAAGTCTCTGC ((((((....)))..))), in data set [1], the folding enthalpy is -14.8 kcal/mol. Moreover, in data set [2], the Tm was 44.1 °C.
As for GCAGACGCGAAAGCGTGC (((..(((....)))))), in data set [1], the folding enthalpy was -11.8 kcal/mol. The Tm in data set [2] is 52 °C.
